Laboratory results published in paper PMC6923801 (Journal of medicinal chemistry, 2019).
One block for each compound: values may come before it.

Experiments:
human GPR68 = human GPR68 (Homo sapiens, UniProt Q15743); assay: GloSensor cAMP assay, proton-mediated Gs-cAMP production at human GPR68; type: cell-based; details: for Δ: difference of Log(αβ/KB) from that of 1
Outline: (§1)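 HEK293T cells were transiently transfected with receptor and GloSensor cAMP plasmids, overnight (16–20 h). Cells were plated on poly-L-Lys in DMEM + 1% dFBS for 6–24 h, then loaded with 3.5 mM luciferin (HBSS, 20 mM TAPS, pH 8.40) for 1 h at 37 °C. Drug was applied in Ca/Mg-free HBSS pH buffers (MES 5.60–6.70, HEPES 6.80–8.20, TAPS 8.30–8.60) with 10 μM Ro 20-1724. Luminescence was read at 20–30 min.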

[1] = tested on: human GPCRome (318 GPCRs); assay: PRESTO-Tango GPCRome off-target agonist screen; type: cell-based; details: 1 μM
Outline: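 HTLA cells were plated in DMEM + 2% dFBS overnight, then transfected overnight with receptor Tango constructs (15 ng/well) by in-plate PEI. Test compound was added without medium change and left overnight. Bright-Glo luminescence was read after 20 min at room temperature and expressed as fold of basal, using quadruplicate basal and sample wells. Controls were D2 with 100 nM quinpirole and untransfected cells.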

[2] = tested on: 48 common GPCRs, ion channels, and transporters; assay: Radioligand binding panel of 48 common drug targets
Outline: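 Binding profiling was done by the NIMH PDSP. Targets were first tested at 10 μM in quadruplicate. pKi values were determined for targets with ≥50% inhibition, from at least three independent assays, each in triplicate.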

GPR65 [3] = target: T1, GPR65 (Homo sapiens, UniProt Q8IYL9); details: cited from earlier work
GPR4 [4] = target: T2, GPR4 (Homo sapiens, UniProt P46093); details: cited from earlier work
mouse GPR68 = mouse GPR68 (Mus musculus, UniProt Q8BFQ3); assay: GloSensor cAMP assay at mouse GPR68; type: cell-based
Outline: as §1

[5] = Mouse pharmacokinetic study; type: in vivo; details: mice, single 25 mg/kg IP
Outline: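 Nine male Swiss Albino mice received one intraperitoneal dose of 25 mg/kg. Vehicle was 5% N-methyl-2-pyrrolidone, 5% Solutol HS-15 and 90% normal saline. Plasma and brain were sampled at 0.5, 1.0 and 2.0 h. Concentrations are averages of three mice per time point ± SEM.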

5-HT2B receptors = 5-HT2B receptors (Homo sapiens, UniProt P41595); assay: Calcium release functional assay at 5-HT2B receptors; type: cell-based
Outline: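 HEK293 cells stably expressing 5-HT2B were plated in DMEM with 1% dFBS overnight (16–20 h). They were loaded with Fluo-4 Direct dye for 1 h at 37 °C in HBSS with 20 mM HEPES and 2.5 mM probenecid, pH 7.40. Drug dilutions contained 1 mg/mL BSA and 0.1 mg/mL ascorbic acid. Fluorescence was read 1/s for 2 min, with 10 s baseline. Read-out was peak fold of basal within the first minute.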

MT1 receptor = MT1 receptor (Homo sapiens, UniProt P48039); assay: Tango arrestin recruitment concentration response, MT1; type: cell-based
Outline: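 HTLA cells were transfected overnight with receptor DNA in DMEM + 10% FBS, then plated on poly-L-Lys in DMEM + 1% dFBS. Test compound was added 6 h later and incubated overnight (16–20 h). After removal of medium, Bright-Glo reagent was added and luminescence counted.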

GPR4 [6] = target: T2, GPR4; assay: GloSensor cAMP assay at GPR4; type: cell-based; details: proton concentration-response with increasing modulator
Outline: as §1

GPR65 [7] = target: T1, GPR65; assay: GloSensor cAMP assay at GPR65; type: cell-based; details: proton concentration-response with increasing modulator
Outline: as §1

Sequence of human GPR68 (Q15743 whole entry): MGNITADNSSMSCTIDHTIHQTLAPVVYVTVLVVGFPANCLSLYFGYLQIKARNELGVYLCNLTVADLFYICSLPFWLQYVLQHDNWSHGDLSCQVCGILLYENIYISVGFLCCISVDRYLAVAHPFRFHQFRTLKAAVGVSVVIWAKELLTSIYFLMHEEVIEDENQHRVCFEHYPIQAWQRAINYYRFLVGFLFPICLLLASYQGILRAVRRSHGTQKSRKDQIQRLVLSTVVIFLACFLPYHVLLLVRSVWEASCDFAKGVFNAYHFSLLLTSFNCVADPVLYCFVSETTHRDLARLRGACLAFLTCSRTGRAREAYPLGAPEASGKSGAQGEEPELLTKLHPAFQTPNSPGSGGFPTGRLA
Sequence of mouse GPR68 (Q8BFQ3 whole entry): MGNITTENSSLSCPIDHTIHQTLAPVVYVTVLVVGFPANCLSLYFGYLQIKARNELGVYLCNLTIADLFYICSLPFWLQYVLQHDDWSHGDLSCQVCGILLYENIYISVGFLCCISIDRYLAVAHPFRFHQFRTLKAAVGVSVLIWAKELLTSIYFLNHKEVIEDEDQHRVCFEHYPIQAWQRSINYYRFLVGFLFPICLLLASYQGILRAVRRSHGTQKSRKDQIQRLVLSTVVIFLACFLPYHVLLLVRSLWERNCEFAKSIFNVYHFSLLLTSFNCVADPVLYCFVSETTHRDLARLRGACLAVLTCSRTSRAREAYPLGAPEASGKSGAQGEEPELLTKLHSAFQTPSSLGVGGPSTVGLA
T2 sequence (P46093 whole entry): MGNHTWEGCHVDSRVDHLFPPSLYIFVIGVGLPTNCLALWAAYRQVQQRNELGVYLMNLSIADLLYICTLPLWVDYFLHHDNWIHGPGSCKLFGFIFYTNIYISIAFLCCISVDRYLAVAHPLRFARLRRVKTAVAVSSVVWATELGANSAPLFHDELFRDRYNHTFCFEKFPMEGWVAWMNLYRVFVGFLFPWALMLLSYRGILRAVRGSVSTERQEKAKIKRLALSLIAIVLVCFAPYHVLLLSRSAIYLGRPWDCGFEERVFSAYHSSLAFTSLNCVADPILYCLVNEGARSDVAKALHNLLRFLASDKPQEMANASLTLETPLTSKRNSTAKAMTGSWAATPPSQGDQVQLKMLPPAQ
T1 sequence (Q8IYL9 whole entry): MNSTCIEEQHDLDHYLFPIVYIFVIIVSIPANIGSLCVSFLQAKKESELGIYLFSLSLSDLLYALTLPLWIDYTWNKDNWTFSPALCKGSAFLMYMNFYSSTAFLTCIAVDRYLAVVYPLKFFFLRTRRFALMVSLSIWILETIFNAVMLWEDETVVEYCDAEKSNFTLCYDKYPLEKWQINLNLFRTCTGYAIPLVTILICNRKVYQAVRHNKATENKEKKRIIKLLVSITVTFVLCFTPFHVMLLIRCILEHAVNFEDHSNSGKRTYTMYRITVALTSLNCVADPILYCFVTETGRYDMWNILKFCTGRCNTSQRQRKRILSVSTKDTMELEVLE
Sequence of MT1 receptor (P48039 whole entry): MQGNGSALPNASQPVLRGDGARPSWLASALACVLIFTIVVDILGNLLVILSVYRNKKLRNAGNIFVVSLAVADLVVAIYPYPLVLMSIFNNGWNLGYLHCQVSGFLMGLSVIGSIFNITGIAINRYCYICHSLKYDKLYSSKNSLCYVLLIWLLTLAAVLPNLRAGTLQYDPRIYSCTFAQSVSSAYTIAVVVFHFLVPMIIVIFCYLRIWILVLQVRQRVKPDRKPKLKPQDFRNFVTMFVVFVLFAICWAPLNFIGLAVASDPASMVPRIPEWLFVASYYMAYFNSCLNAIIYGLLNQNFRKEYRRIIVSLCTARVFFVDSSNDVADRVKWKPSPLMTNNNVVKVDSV
Sequence of 5-HT2B receptors (P41595 whole entry): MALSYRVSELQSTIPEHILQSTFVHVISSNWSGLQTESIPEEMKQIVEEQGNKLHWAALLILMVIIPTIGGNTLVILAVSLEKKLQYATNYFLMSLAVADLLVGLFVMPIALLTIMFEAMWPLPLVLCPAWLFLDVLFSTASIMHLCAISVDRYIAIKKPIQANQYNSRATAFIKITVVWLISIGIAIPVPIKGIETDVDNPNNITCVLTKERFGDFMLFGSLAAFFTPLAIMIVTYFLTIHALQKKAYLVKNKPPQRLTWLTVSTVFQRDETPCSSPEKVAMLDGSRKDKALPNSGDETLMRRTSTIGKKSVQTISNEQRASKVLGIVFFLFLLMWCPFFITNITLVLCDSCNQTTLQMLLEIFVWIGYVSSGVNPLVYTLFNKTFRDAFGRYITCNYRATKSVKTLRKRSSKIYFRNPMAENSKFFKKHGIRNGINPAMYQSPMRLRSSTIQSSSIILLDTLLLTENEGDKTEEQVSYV

- Log (α) (human GPR68; affinity cooperativity, human GPR68, HEK293T, Gs-cAMP, mean ± SEM): Inactive
- −Log (KB) (human GPR68; allosteric binding affinity from functional assay, human GPR68, mean ± SEM): Inactive
- Log (αβ/KB) (human GPR68; allosteric index, human GPR68, mean ± SEM): Inactive
- Δ (human GPR68; human GPR68): Inactive
- Log (β) (human GPR68; efficacy cooperativity, human GPR68, HEK293T, Gs-cAMP, mean ± SEM): Inactive
- PAM activity at GPR68 (human GPR68; inactive analogues): do not show PAM activity
- binding affinity to common drug targets [2]: minimal binding affinities
Structure (SMILES): CN(C)c1nc(NCc2ccccc2)nc(-c2ccccc2CO)n1 [Compound 7, (2-(4-(Benzylamino)-6-(dimethylamino)-1,3,5-triazin-2-yl)-phenyl)methanol]
- off-target agonist activity at human GPCRome [1]: no off-target agonist activity

- Kb (human GPR68): 44.7 µM
- Δ (human GPR68; human GPR68): 0.00
- Kb (mouse GPR68): 74.1 µM
- Δ (mouse GPR68; difference of Log(αβ/KB) at mouse GPR68 from the corresponding values at human GPR68): −0.34
Structure (SMILES): Nc1nc(NCc2ccccc2)nc(-c2ccccc2CO)n1 [Compound 1]
- activity at GPR65 (GPR65 [3]): no activity
- activity at GPR4 (GPR4 [4]): no activity

- Kb (human GPR68): 1.41 µM
- Δ (human GPR68; human GPR68): 1.52
- fold increased allosteric activity (log(αβ/KB)) compared to 1 (human GPR68; human GPR68): 33 fold
- bioavailability [5]: bioavailable
- blood-brain barrier penetration [5]: can readily cross the BBB
- clinical signs [5]: no clinical signs observed
- time high exposure levels in plasma and brain were maintained [5]: 2 h
- agonist activity at 5-HT2B receptors (5-HT2B receptors): no agonist activity
- agonist type at MT1 (MT1 receptor): weak full agonist
- PAM activity at GPR4 (GPR4 [6]): no PAM activity
- Kb (mouse GPR68): 7.59 µM
Structure (SMILES): Nc1nc(NCc2ccc(Oc3ccccc3)cc2)nc(-c2c(F)cccc2CO)n1 [Compound 71, (2-(4-Amino-6-((4-phenoxybenzyl)amino)-1,3,5-triazin-2-yl)-3-fluorophenyl)methanol]
- off-target agonist activity at human GPCRome [1]: agonist activity only at the MT1 and MT2 receptors
- PAM activity at GPR65 (GPR65 [7]): weak potentiation of proton activity at GPR65 only at high concentrations
